Data as given in ChEMBL document CHEMBL3817744, “5'-Substituted Amiloride Derivatives as Allosteric Modulators Binding in the Sodium Ion Pocket of the Adenosine A2A Receptor” (J Med Chem, 2016).

Columns and labels:
Adenosine receptor A2a [1] = molecular target: T1, Adenosine receptor A2a (Homo sapiens, UniProt P29274); test: Displacement of [3H]ZM-241,385 from human N-terminal FLAG-tagged adenosine A2A receptor expressed in HEK293 cell membrane assessed as radioligand binding at 10 uM by microbeta scintillation counting method relative to control; type: cell membranes
In short: (§1)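 Membranes from HEK293 cells stably expressing hA2AAR-WT (15 µg protein) or transiently expressing W246A mutant (4 µg; harvested 48 h post-transfection), ADA-treated. Incubated 2 h at 25 °C in 50 mM Tris-HCl pH 7.4 with 2.5 nM [3H]ZM-241,385 ± 10 µM test compound; filtration, scintillation counting. 100% = no compound; 0% = nonspecific (100 µM NECA for WT, 10 µM ZM-241,385 for mutant). Means of ≥3 independent assays in duplicate.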

[2] = tested on: Adenosine A2 receptor (Homo sapiens), P29275+P29274 [W246A]; test: Displacement of [3H]ZM-241,385 from human N-terminal FLAG-tagged adenosine A2A receptor W246A 6.48 mutant expressed in HEK293 cell membrane assessed as radioligand binding at 10 uM by microbeta scintillation counting method relative to control; type: cell membranes; in short: as §1
HEK293 = test: Ratio of IC50 for human N-terminal FLAG-tagged adenosine A2A receptor expressed in HEK293 cell membrane to IC50 for human N-terminal FLAG-tagged adenosine A2A receptor W246A 6.48 mutant expressed in HEK293 cell membrane; type: cell-based
In short: (§2)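 Competition binding to ADA-treated HEK293 membranes, WT receptor stably expressed (15 µg protein) or W246A mutant transiently expressed (4 µg). 2.5 nM [3H]ZM-241,385 with increasing compound concentrations, 2 h at 25 °C in 50 mM Tris-HCl pH 7.4. Filtration and scintillation counting. IC50 from a one-site fit. Nonspecific binding: 100 µM NECA (WT) or 10 µM ZM-241,385 (mutant). ≥3 independent assays in duplicate. Fold change = WT IC50 / mutant IC50.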

Adenosine receptor A2a [3] = molecular target: T1, Adenosine receptor A2a; test: Displacement of [3H]ZM-241,385 from human N-terminal FLAG-tagged adenosine A2A receptor expressed in HEK293 cell membrane assessed as radioligand residence time at 100 uM by microbeta scintillation counting method; type: cell membranes
In short: (§3)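 Dissociation assay on HEK293 membranes (WT stable, 15 µg; W246A transient, 4 µg). Preequilibration with 2.5 nM [3H]ZM-241,385 for 1 h at 4 °C. Dissociation started with 100 µM NECA ± 100 µM compound (WT, times over 180 min) or 10 µM ZM-241,385 ± 10 µM compound (mutant, over 30 min). Filtration, scintillation counting. One-phase dissociation fit gave residence time versus control. ≥3 assays in duplicate.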

Adenosine A2 receptor = Adenosine A2 receptor (Homo sapiens, UniProt P29275+P29274, W246A); test: Displacement of [3H]ZM-241,385 from human N-terminal FLAG-tagged adenosine A2A receptor W246A 6.48 mutant expressed in HEK293 cell membrane by microbeta scintillation counting method; type: cell membranes; in short: as §2
Adenosine receptor A2a [4] = molecular target: T1, Adenosine receptor A2a; test: Displacement of [3H]ZM-241,385 from human N-terminal FLAG-tagged adenosine A2A receptor expressed in HEK293 cell membrane by microbeta scintillation counting method; type: cell membranes; in short: as §2
[5] = tested on: Adenosine A2 receptor (Homo sapiens), P29275+P29274 [W246A]; test: Displacement of [3H]ZM-241,385 from human N-terminal FLAG-tagged adenosine A2A receptor W246A 6.48 mutant expressed in HEK293 cell membrane assessed as decrease in radioligand residence time at 10 uM by microbeta scintillation counting method relative to control; type: cell membranes; in short: as §3
[6] = tested on: Adenosine A2 receptor (Homo sapiens), P29275+P29274 [W246A]; test: Displacement of [3H]ZM-241,385 from human N-terminal FLAG-tagged adenosine A2A receptor W246A 6.48 mutant expressed in HEK293 cell membrane assessed as radioligand residence time at 10 uM by microbeta scintillation counting method; type: cell membranes; in short: as §3
Adenosine receptor A2a [7] = molecular target: T1, Adenosine receptor A2a; test: Displacement of [3H]ZM-241,385 from human N-terminal FLAG-tagged adenosine A2A receptor expressed in HEK293 cell membrane assessed as decrease in radioligand residence time at 100 uM by microbeta scintillation counting method relative to control; type: cell membranes; in short: as §3

T1 sequence (P29274 whole entry): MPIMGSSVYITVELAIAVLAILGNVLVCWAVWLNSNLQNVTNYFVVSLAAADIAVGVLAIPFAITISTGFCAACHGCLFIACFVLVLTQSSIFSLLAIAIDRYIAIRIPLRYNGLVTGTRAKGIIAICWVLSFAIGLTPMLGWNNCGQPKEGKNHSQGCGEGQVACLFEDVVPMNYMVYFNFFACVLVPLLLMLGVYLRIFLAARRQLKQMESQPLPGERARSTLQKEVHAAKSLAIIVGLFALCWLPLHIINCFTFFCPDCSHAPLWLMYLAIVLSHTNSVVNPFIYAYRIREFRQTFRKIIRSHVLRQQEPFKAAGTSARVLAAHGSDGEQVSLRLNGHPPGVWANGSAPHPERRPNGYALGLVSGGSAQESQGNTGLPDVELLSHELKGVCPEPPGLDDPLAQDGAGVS

| SMILES | Activity (Adenosine receptor A2a [1]) | Activity [2] | also measured |
| --- | --- | --- | --- |
| C=CCOc1ccc(CCNc2nc(N)c(C(=O)N=C(N)N)nc2Cl)cc1 | 43% | 2.2% | – |
| NC(N)=NC(=O)c1nc(Cl)c(NCCc2ccc(Br)cc2)nc1N | 67% | 4.8% | – |
| NC(N)=NC(=O)c1nc(Cl)c(NCCc2ccc(OC(F)(F)F)cc2)nc1N | 63% | 5.2% | – |
| NC(N)=NC(=O)c1nc(Cl)c(NCCc2ccc(O)cc2)nc1N | 72% | 9.5% | – |
| NC(N)=NC(=O)c1nc(Cl)c(NCCc2ccc(Cl)c(Cl)c2)nc1N | 82% | 11% | – |
| NC(N)=NC(=O)c1nc(Cl)c(NC2Cc3ccccc3C2)nc1N | 68% | 6.6% | – |
| Cl.NC(N)=NC(=O)c1nc(Cl)c(NCCc2ccc3c(c2)OCO3)nc1N | 35% | 1% | Ratio IC50 (HEK293): 80; TIME (Adenosine receptor A2a [3]): 1.02 h; IC50 (Adenosine A2 receptor): 0.07 µM; IC50 (Adenosine receptor A2a [4]): 5.6 µM; fold change (FC) [5]: 2.3; TIME [6]: 0.02 h |
| N=C(N)NC(=O)c1nc(Cl)c(N)nc1N | 71% | 11% | – |
| CCOc1ccc(CCNc2nc(N)c(C(=O)N=C(N)N)nc2Cl)cc1.O=C(O)C(F)(F)F | 27% | 3.5% | Ratio IC50 (HEK293): 76; TIME (Adenosine receptor A2a [3]): 0.667 h; IC50 (Adenosine A2 receptor): 0.05 µM; IC50 (Adenosine receptor A2a [4]): 3.4 µM; fold change (FC) [5]: 2.1; fold change (FC) (Adenosine receptor A2a [7]): 1.5; TIME [6]: 0.0217 h |
| NC(N)=NC(=O)c1nc(Cl)c(NCCc2ccc([N+](=O)[O-])cc2)nc1N | 68% | 5.8% | – |
| COc1ccc(CCNc2nc(N)c(C(=O)N=C(N)N)nc2Cl)cc1OC | 51% | 1.8% | – |
| COc1ccc(CCNc2nc(N)c(C(=O)N=C(N)N)nc2Cl)cc1.Cl | 31% | -0.4% | Ratio IC50 (HEK293): 37; TIME (Adenosine receptor A2a [3]): 0.733 h; IC50 (Adenosine A2 receptor): 0.12 µM; IC50 (Adenosine receptor A2a [4]): 4.4 µM; fold change (FC) [5]: 1.3; fold change (FC) (Adenosine receptor A2a [7]): 1.5; TIME [6]: 0.0333 h |
| N=C(N)NC(=O)c1nc(Cl)c(N2CCCCCC2)nc1N [N,N-HEXAMETHYLENEAMILORIDE] | 30% | 1.8% | Ratio IC50 (HEK293): 19; TIME (Adenosine receptor A2a [3]): 0.467 h; IC50 (Adenosine A2 receptor): 0.27 µM; IC50 (Adenosine receptor A2a [4]): 5.1 µM; fold change (FC) [5]: 1.9; fold change (FC) (Adenosine receptor A2a [7]): 2.2; TIME [6]: 0.0233 h |
| CCCCOc1ccc(CCNc2nc(N)c(C(=O)N=C(N)N)nc2Cl)cc1 | 66% | 3.4% | – |

More lines, main results first:

| Activity (Adenosine receptor A2a [1]) | Activity [2] | SMILES | also measured |
| --- | --- | --- | --- |
| 96% | 70% | N=C(N)NC(=O)c1nc(Cl)c(NCCC(=O)O)nc1N | – |
| 65% | 17% | N#CCCNc1nc(N)c(C(=O)NC(=N)N)nc1Cl | – |
| 75% | 4% | NC(N)=NC(=O)c1nc(Cl)c(NCCc2ccc(OCc3ccccc3)cc2)nc1N | – |
| 96% | 48% | N=C(N)NC(=O)c1nc(Cl)c(NCc2ccc(F)cc2)nc1N | – |
| 99% | 101% | N=C(N)NC(=O)c1nc(Cl)c(NCCc2nnn[nH]2)nc1N | – |
| 85% | 53% | CCN(CC)CCNc1nc(N)c(C(=O)NC(=N)N)nc1Cl | – |
| 88% | 111% | N=C(N)NC(=O)c1nc(Cl)c(NCC(=O)O)nc1N | – |
| 92% | 32% | NC(N)=NC(=O)c1nc(Cl)c(NCCc2ccc(Cl)cc2)nc1N | – |
| 71% | 46% | N=C(N)NC(=O)c1nc(Cl)c(NCc2cccnc2)nc1N | – |
| 82% | 18% | N=C(N)NC(=O)c1nc(Cl)c(NCCS(=O)(=O)Cc2ccccc2)nc1N | – |
| 41% | 5.4% | COc1cccc(CCNc2nc(N)c(C(=O)N=C(N)N)nc2Cl)c1.Cl | Ratio IC50 (HEK293): 32; TIME (Adenosine receptor A2a [3]): 0.7 h; IC50 (Adenosine A2 receptor): 0.25 µM; IC50 (Adenosine receptor A2a [4]): 8.1 µM; fold change (FC) [5]: 3.4; fold change (FC) (Adenosine receptor A2a [7]): 1.5; TIME [6]: 0.0133 h |
| 87% | 73% | N=C(N)NC(=O)c1nc(Cl)c(NCc2ccncc2)nc1N | – |
| 50% | 2.1% | Cc1ccc(CCNc2nc(N)c(C(=O)N=C(N)N)nc2Cl)cc1 | – |
| 87% | 48% | CCOC(=O)CCNc1nc(N)c(C(=O)NC(=N)N)nc1Cl | – |
| 90% | 65% | N=C(N)NC(=O)c1nc(Cl)c(NCCNCc2ccccc2)nc1N | – |
| 77% | 21% | N=C(N)NC(=O)c1nc(Cl)c(NCc2ccccc2)nc1N | – |
| 60% | 9% | NC(N)=NC(=O)c1nc(Cl)c(NCCCc2ccccc2)nc1N | – |
| 85% | 32% | Cc1ccc(S(=O)(=O)NCCNc2nc(N)c(C(=O)NC(=N)N)nc2Cl)cc1 | – |
| 54% | 1.1% | N=C(N)NC(=O)c1nc(Cl)c(NCCc2ccccc2)nc1N | – |
| 84% | 35% | N=C(N)NC(=O)c1nc(Cl)c(NCCSCc2ccccc2)nc1N | – |
